Experimental data published in ChEMBL document CHEMBL4715813, “Allicin-inspired pyridyl disulfides as antimicrobial agents for multidrug-resistant Staphylococcus aureus” (Eur J Med Chem, 2018).
In brackets after ≈: the same amount, converted by molar mass. Activity calls are given as the source filed them. No cut-off for these calls is given here.

How the values were obtained:
Staphylococcus aureus [1] = assay: Synergistic antibacterial activity against vancomycin-resistant Staphylococcus aureus HIP14300 assessed as fractional inhibitory concentration index incubated for 20 hrs in presence of vancomycin by checkerboard titration assay; type: functional
In short: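 Checkerboard: VRSA HIP14300 as a 0.5 McFarland suspension diluted 1:100 in CAMHB, inoculated into twofold serial dilutions of disulfide and vancomycin, sealed, 20 h at 37 °C. Growth read by MTT staining with DMSO solubilization. ΣFIC = FIC1h + FICVAN; synergy ≤ 0.5, indifferent >0.5–≤4, antagonism >4.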

Staphylococcus aureus [2] = assay: Antibacterial activity against methicillin-susceptible Staphylococcus aureus ATCC 25923 assessed as delayed bacterial proliferation at 0.25 times of MIC for 10 hrs; type: functional, organism-based
Staphylococcus aureus [3] = assay: Synergistic antibacterial activity against methicillin-resistant Staphylococcus aureus ATCC 43300 in presence of vancomycin by disc diffusion method; type: functional, organism-based
Staphylococcus aureus [4] = assay: Bactericidal activity against vancomycin-intermediate resistant Staphylococcus aureus Mu50 ATCC 700699 assessed as bacterial killing incubated for over night; type: functional
In short: (§1)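 For MBC, 5 μL from each well was spotted on agar and incubated overnight; MBC is the lowest concentration with no visible growth. Ratio taken as MBC over MIC.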

Staphylococcus aureus [5] = assay: Antibacterial activity against heterogeneous vancomycin-intermediate Staphylococcus aureus Mu3 ATCC 700698 assessed as bacterial growth inhibition measured between 5 to 7 passages by broth dilution method; type: functional
In short: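 Serial passage with hVISA Mu3, VISA and VRSA strains grown at 0.5× MIC of agent (± equimolar vancomycin). […] MIC was read visually at each passage.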

Staphylococcus aureus [6] = assay: Antibacterial activity against vancomycin-intermediate resistant Staphylococcus aureus Mu50 ATCC 700699 assessed as bacterial growth inhibition by measuring fold increase in MIC between 5 to 7 passages by broth dilution method; type: functional
Staphylococcus aureus [7] = assay: Bactericidal activity against heterogeneous vancomycin-intermediate Staphylococcus aureus Mu3 ATCC 700698 assessed as bacterial killing incubated for over night; type: functional; in short: as §1
Staphylococcus aureus [8] = assay: Antibacterial activity against vancomycin-intermediate resistant Staphylococcus aureus Mu50 ATCC 700699 assessed as zone of inhibition by disc diffusion method; type: functional
Enterobacter cloacae = assay: Antibacterial activity against Enterobacter cloacae ATCC 23355 assessed as zone of inhibition by disc diffusion method; type: functional
Staphylococcus aureus [9] = assay: Antibacterial activity against methicillin-susceptible Staphylococcus aureus ATCC 25923 in presence of glutathione; type: functional
In short: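 Broth microdilution MIC: a 0.5 McFarland suspension from overnight culture was diluted 1:100 in cation-adjusted Mueller Hinton broth supplemented with glutathione 100 μM. It was exposed to serial dilutions for 20 h at 37 °C. MIC was taken as the lowest concentration with no visible growth.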

Staphylococcus aureus [10] = assay: Antibacterial activity against methicillin-susceptible Staphylococcus aureus ATCC 25923 assessed as delayed bacterial proliferation at 0.5 times of MIC for 15 hrs; type: functional, organism-based
Staphylococcus aureus [11] = assay: Antibacterial activity against methicillin-susceptible Staphylococcus aureus ATCC 25923 assessed as bacterial growth inhibition incubated for 20 hrs by broth dilution method; type: functional
In short: (§2)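 Broth microdilution: 0.5 McFarland suspension from an overnight culture, diluted 1:100 in cation-adjusted Mueller Hinton broth (CAMHB), given serial dilutions of test agent for 20 h at 37 °C. MIC is the lowest concentration with no visible growth.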

Staphylococcus aureus [12] = assay: Antibacterial activity against heterogeneous vancomycin-intermediate Staphylococcus aureus Mu3 ATCC 700698 assessed as bacterial growth inhibition incubated for 20 hrs by broth dilution method; type: functional; in short: as §2
Staphylococcus aureus [13] = assay: Antibacterial activity against methicillin-susceptible Staphylococcus aureus ATCC 25923 assessed as zone of inhibition by disc diffusion method; type: functional
Acinetobacter baumannii = assay: Antibacterial activity against multidrug-resistant Acinetobacter baumannii BAA 1605 assessed as zone of inhibition by disc diffusion method; type: functional
Staphylococcus aureus [14] = assay: Antibacterial activity against heterogeneous vancomycin-intermediate resistant Staphylococcus aureus Mu3 ATCC 700698 assessed as zone of inhibition by disc diffusion method; type: functional
Enterococcus faecalis = assay: Antibacterial activity against vancomycin-susceptible Enterococcus faecalis ATCC 29212 assessed as zone of inhibition by disc diffusion method; type: functional
Escherichia coli = assay: Antibacterial activity against beta-lactam resistant Escherichia coli BAA 2326 assessed as zone of inhibition by disc diffusion method; type: functional
Staphylococcus aureus [15] = assay: Ratio of MBC to MIC against vancomycin-intermediate resistant Staphylococcus aureus Mu50 ATCC 700699; type: functional; in short: as §1
Staphylococcus aureus [16] = assay: Antibacterial activity against vancomycin-intermediate Staphylococcus aureus clinical isolate 12 assessed as bacterial growth inhibition after 20 hrs by broth microdilution assay; type: functional; in short: as §2
Staphylococcus aureus [17] = assay: Antibacterial activity against linezolid-resistant Staphylococcus aureus assessed as bacterial growth inhibition incubated for 20 hrs by broth dilution method; type: functional; in short: as §2
HepG2 = assay: Cytotoxicity against human HepG2 cells assessed as reduction in cell viability after 72 hrs by MTT assay; type: cell-based; settings: HepG2, 72 h
In short: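 MTT viability: MDA-MB-231 and HepG2 cells (kept in DMEM with 10% FBS) were seeded at 5000/well and allowed to adhere overnight. They were exposed to 0.001–100 μM for 72 h, then given MTT 1 mg/mL in PBS pH 7.4 for 2 h. Formazan was dissolved in DMSO and A570 read. IC50 was taken from dose-response curves.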

Staphylococcus aureus [18] = assay: Antibacterial activity against vancomycin-resistant Staphylococcus aureus clinical isolate 10 assessed as bacterial growth inhibition after 20 hrs by broth microdilution assay; type: functional; in short: as §2
Staphylococcus aureus [19] = assay: Disruption of membrane potential in Staphylococcus aureus after 15 to 30 mins by DiOC2(3) probe based flow cytometric anlaysis; type: functional, organism-based; settings: time 15-30 min
In short: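 An overnight S. aureus culture was diluted 1:100 in LB, shaken 2 h at 37 °C, then diluted to a final 1:200. Cells were treated with 3–30 μM, DMSO 2% vehicle or CCCP at 37 °C with shaking. At 15 and 30 min, samples were stained 20 min with DiOC2(3). Flow cytometry used ex 488 nm, green 530/30 and red 585/42, reported as red/green ratio (mean ± SEM).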

Staphylococcus aureus [20] = assay: Antibacterial activity against vancomycin-intermediate resistant Staphylococcus aureus Mu50 ATCC 700699 assessed as bacterial growth inhibition incubated for 20 hrs by broth dilution method; type: functional; in short: as §2
Staphylococcus aureus [21] = assay: Antibacterial activity against vancomycin-resistant Staphylococcus aureus HIP11714 assessed as zone of inhibition by disc diffusion method; type: functional
Staphylococcus aureus [22] = assay: Ratio of MBC to MIC against methicillin-susceptible Staphylococcus aureus ATCC 25923; type: functional; in short: as §1
Staphylococcus aureus [23] = assay: Induction of membrane permeabilization in methicillin-susceptible Staphylococcus aureus ATCC 25923 assessed as cell viability at 1 to 5 times of MIC incubated for 5 mins by SYTO9 and PI staining based fluorescence assay; type: functional, organism-based
In short: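 S. aureus […] was grown to OD600 0.4 in LB, washed with PBS and resuspended in 100 mM potassium phosphate pH 7.0 with 5 mM MgSO4. […] Controls were DMSO 5% and nisin 25 μg/mL. SYTO 9/propidium iodide staining ran 15 min at r.t. in the dark, and the green/red ratio (ex 485; em 535/595 nm) was read. Data are mean ± SEM, n = 3.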

Staphylococcus aureus [24] = assay: Antibacterial activity against hospital acquired methicillin-resistant Staphylococcus aureus ATCC 43300 assessed as zone of inhibition by disc diffusion method; type: functional

CCCCCCCCSSc1ccccn1
FIC (Staphylococcus aureus [1]): <=0.5 | Activity (Staphylococcus aureus [2]): Active | Activity (Staphylococcus aureus [3]): Active | MBC (Staphylococcus aureus [4]): 25 µM (≈ 6.39 µg/mL) | MIC (Staphylococcus aureus [5]): > 50 µM | fold change (FC) (Staphylococcus aureus [6]): >2 | MBC (Staphylococcus aureus [7]): > 50 µM | diameter of the inhibition zone (DIZ) (Staphylococcus aureus [8]): 43 mm | diameter of the inhibition zone (DIZ) (Enterobacter cloacae): 0 mm | MIC (Staphylococcus aureus [9]): 50 µM | Activity (Staphylococcus aureus [10]): Active | MIC (Staphylococcus aureus [11]): 12.5 µM (≈ 3.19 µg/mL) | MIC (Staphylococcus aureus [12]): 12.5 µM (≈ 3.19 µg/mL) | diameter of the inhibition zone (DIZ) (Staphylococcus aureus [13]): 30 mm | diameter of the inhibition zone (DIZ) (Acinetobacter baumannii): 0 mm | diameter of the inhibition zone (DIZ) (Staphylococcus aureus [14]): 37 mm | diameter of the inhibition zone (DIZ) (Enterococcus faecalis): 12 mm | diameter of the inhibition zone (DIZ) (Escherichia coli): 0 mm | Ratio (Staphylococcus aureus [15]): 8 | MIC50 (Staphylococcus aureus [16]): 12.5 µM (≈ 3.19 µg/mL) | MIC90 (Staphylococcus aureus [16]): 12.5 µM (≈ 3.19 µg/mL) | MIC (Staphylococcus aureus [17]): 25 µM (≈ 6.39 µg/mL) | IC50 (HepG2): ≥ 100 µM | MIC50 (Staphylococcus aureus [18]): 6.25 µM (≈ 1.6 µg/mL) | MIC90 (Staphylococcus aureus [18]): 12.5 µM (≈ 3.19 µg/mL) | Activity (Staphylococcus aureus [19]): Dose-dependent effect | MIC (Staphylococcus aureus [20]): 3.13 µM (≈ 0.8 µg/mL) | diameter of the inhibition zone (DIZ) (Staphylococcus aureus [21]): 38 mm | Ratio (Staphylococcus aureus [22]): >4 | Activity (Staphylococcus aureus [23]): inactive | diameter of the inhibition zone (DIZ) (Staphylococcus aureus [24]): 38 mm
